Active and inactive are the calls of the source. No cut-off for these calls is given here.
Columns and labels:
[1] = Cytotoxicity against human CL141T cells after 72 hrs by Alamar blue assay; format: functional, cell-based
How it was run: (§1)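 Cells exposed to compound for 72 h, then Alamar blue added with a further 10−12 h at 37 °C and a spectrophotometric read. IC50 from six or seven concentrations by median-effect analysis; mean ± STDEV, n = 3. CL141T is a line derived from a patient lung tumor passaged as a SCID mouse xenograft.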

[2] = Cytotoxicity against human OECM1 cells after 72 hrs by Alamar blue assay; format: functional, cell-based; details: OECM1, 72 h; how it was run: as §1
[3] = Resistance factor, ratio of IC50 for human KB-VIN10 cells to IC50 for human KB cells; format: functional
[4] = Cytotoxicity against human KB-VIN10 cells after 72 hrs by Alamar blue assay; details: KB-VIN10, 72 h
[5] = Cytotoxicity against human HEL299 cells; format: cell-based; details: HEL 299
[6] = Cell cycle arrest in human CL141T cells assessed as accumulation at sub-G1 phase at 0.5 x IC50 to 2 x IC50 after 72 hrs by propidium iodide staining-based FACS flow cytometric analysis; format: functional
How it was run: (§2)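 CL141T cells treated at 0.5-, 1- and 2-fold IC50 for 24, 48 and 72 h. Cells fixed in ice-cold 70% EtOH, then stained with 4 μg/mL propidium iodide in PBS with 1% Triton X-100 and 0.1 mg/mL RNase A. Phase distribution from flow cytometry DNA histograms; sub-G1 fraction scored as well.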

MX1 [7] = test: Antitumor activity against human MX1 cells xenografted in nude mouse assessed as tumor growth inhibition at 35 mg/kg, iv qd administered 4 days measured on day 20 relative to vehicle-treated control; format: functional; details: read-out: TGI
HCT-116 = test: Cytotoxicity against human HCT116 cells after 72 hrs by Alamar blue assay; format: functional, cell-based; details: HCT-116, 72 h; how it was run: as §1
[8] = Cell cycle arrest in human CL141T cells assessed as accumulation at S phase at 3.75 to 15 uM after 24 hrs by propidium iodide staining-based FACS flow cytometric analysis; format: functional; how it was run: as §2
[9] = Cell cycle arrest in human CL141T cells assessed as accumulation at G2/M phase at 2 x IC50 after 24 hrs by propidium iodide staining-based FACS flow cytometric analysis; format: functional; how it was run: as §2
PC-3 = test: Cytotoxicity against human PC3 cells after 72 hrs by Alamar blue assay; format: functional, cell-based; details: PC-3, 72 h; how it was run: as §1
[10] = Cell cycle arrest in human CL141T cells assessed as accumulation at G2/M phase at 0.5 x IC50 to 1 x IC50 after 48 to 72 hrs by propidium iodide staining-based FACS flow cytometric analysis; format: functional; how it was run: as §2
MX1 [11] = test: Cytotoxicity against human MX1 cells after 72 hrs by SRB assay; format: functional, cell-based; details: MX1, 72 h
Mus musculus [12] = test: Toxicity in nude mouse xenografted with human MX1 cells assessed as body weight loss at 35 mg/kg, iv qd administered 4 days measured for 20 days; format: organism-based; design: dose 35 mg/kg, route intravenous; details: in vivo, 480 h
KB = test: Cytotoxicity against human KB cells after 72 hrs by Alamar blue assay
Escherichia coli = test: Induction of Escherichia coli pEGFP-N1 DNA interstrand cross-linking at 1 to 10 uM after 2 hrs by alkaline agarose gel shift assay
How it was run: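 Plasmid pEGFP-N1 DNA (1500 ng) incubated with compound at 1, 5 and 10 μM in 3 mM NaCl/1 mM sodium phosphate pH 7.4/1 mM EDTA, 2 h at 37 °C. DNA then BamHI-linearized, EtOH-precipitated, denatured in 0.5 N NaOH/10 mM EDTA, run on 0.8% alkaline agarose at 4 °C (18 V, 22 h), stained with ethidium bromide.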

CCRF-CEM = test: Cytotoxicity against human CCRF-CEM cells after 72 hrs by XTT assay; format: functional, cell-based
How it was run: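 CCRF-CEM T-ALL cells incubated with compound for 72 h. XTT with phenazine methosulfate then added for 6 h at 37 °C, absorbance read at 450 and 630 nm. IC50 from six or seven concentrations by median-effect analysis; mean ± STDEV, n = 3.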

[13] = Cytotoxicity against human MES-SA cells after 72 hrs by Presto Blue assay; format: functional, cell-based
How it was run: (§3)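 MES-SA and doxorubicin-resistant MES-SA/dx5 cells exposed for 72 h, then PrestoBlue added for 3 h at 37 °C, absorbance read at 570 and 600 nm. IC50 by median-effect analysis of six or seven concentrations; mean ± STDEV of three to six independent experiments.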

NCI-H460 [14] = test: Induction of apoptosis in human H460 cells assessed as increase in apoptotic cells at IC50 after 24 hrs by annexin V-FITC/propidium iodide staining-based FACS flow cytometric analysis (reference value: 4.1%); format: functional
NCI-H460 [15] = test: Induction of apoptosis in human H460 cells assessed as increase in cleaved PARP expression at IC50 after 24 to 72 hrs by Western blotting analysis; format: functional, cell-based
How it was run: (§4)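 H460 cells treated at IC50 for 24 and 72 h. Lysate proteins separated by SDS-PAGE and blotted to nitrocellulose, blocked in 5% milk/PBST. Primary antibodies to caspase-3, caspase-7, PARP (full-length and cleaved) and β-actin applied for 1 h at room temperature or overnight at 4 °C; HRP secondary with ECL detection.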

MES-SA = test: Resistance factor, ratio of IC50 for human MES-SA/Dx5 cells to IC50 for human MES-SA cells; format: functional
[16] = Cytotoxicity against human H460 cells after 72 hrs by Alamar blue assay; format: functional, cell-based; details: NCI-H460, 72 h; how it was run: as §1
A549 = test: Cytotoxicity against human A549 cells after 72 hrs by Alamar blue assay; format: functional, cell-based; details: A549, 72 h; how it was run: as §1
[17] = Cell cycle arrest in human CL141T cells assessed as accumulation at S phase at 1 x IC50 to 2 x IC50 after 24 hrs by propidium iodide staining-based FACS flow cytometric analysis; format: functional; how it was run: as §2
MX1 [18] = test: Antitumor activity against human MX1 cells xenografted in nude mouse assessed as tumor growth inhibition at 25 mg/kg, iv qd administered 3 days measured on day 20 relative to vehicle-treated control; format: functional; details: read-out: TGI
NCI-H460 [19] = test: Induction of apoptosis in human H460 cells assessed as increase in cleaved caspase 3 expression at IC50 after 24 to 72 hrs by Western blotting analysis; format: functional, cell-based; how it was run: as §4
NCI-H460 [20] = test: Induction of apoptosis in human H460 cells assessed as increase in apoptotic cells at IC50 after 72 hrs by annexin V-FITC/propidium iodide staining-based FACS flow cytometric analysis (reference value: 9.29%); format: functional
[21] = Cytotoxicity against human MES-SA/Dx5 cells after 72 hrs by Presto Blue assay; format: functional, cell-based; details: MES-SA/Dx5, 72 h; how it was run: as §3
[22] = Cell cycle arrest in human CL141T cells assessed as accumulation at S phase at 0.5 x IC50 after 24 hrs by propidium iodide staining-based FACS flow cytometric analysis; format: functional; how it was run: as §2
Mus musculus [23] = test: Toxicity in nude mouse xenografted with human MX1 cells assessed as body weight loss at 25 mg/kg, iv qd administered 3 days measured for 20 days; format: organism-based; design: dose 25 mg/kg, route intravenous; details: in vivo, 480 h
[24] = Cell cycle arrest in human CL141T cells assessed as accumulation at G1 phase at 1 x IC50 to 2 x IC50 after 24 hrs by propidium iodide staining-based FACS flow cytometric analysis; format: functional; how it was run: as §2
NCI-H460 [25] = test: Induction of apoptosis in human H460 cells assessed as increase in cleaved caspase 7 expression at IC50 after 24 to 72 hrs by Western blotting analysis; format: functional, cell-based; how it was run: as §4
HT-29 = test: Cytotoxicity against human HT-29 cells after 72 hrs by Alamar blue assay; format: functional, cell-based; details: HT-29, 72 h; how it was run: as §1

For CC(C)NC(=O)OCc1c(COC(=O)NC(C)C)c(-c2ccc(F)cc2)n2c1Cc1c(n(C)c3ccccc13)C2, the IC50 [1] was 7.46 µM, the IC50 [2] was 6.56 µM and the “Ratio IC50” value [3] was 1.1. The IC50 [4] was 15.6 µM, the IC50 [5] was 25.9 µM and the Activity [6] was “Active”. For the same molecule, the inhibition in vivo at 35 mg/kg (MX1 [7]) was over 99%, the IC50 (HCT-116) was 6.09 µM and the Activity [8] was “Active”. The Activity [9] was “inactive”, the IC50 (PC-3) was 6.71 µM and the Activity [10] was “Active”. For the same molecule, the IC50 (MX1 [11]) was 2.19 µM, the Activity (Mus musculus [12]) was “Toxic” and the IC50 (KB) was 14.2 µM. The Activity (Escherichia coli) was “Active” and the IC50 (CCRF-CEM) was 0.11 µM.
For CCn1c2c(c3ccccc31)Cc1c(CO)c(CO)c(C)n1C2, the IC50 [1] was 0.79 µM, the IC50 [13] was 0.4 µM and the Activity (NCI-H460 [14]) was 12.92%. For the same molecule, the IC50 [2] was 1.17 µM, the “Ratio IC50” value [3] was 0.62 and the IC50 [4] was 0.9 µM. The IC50 [5] was 2.24 µM, the Activity (NCI-H460 [15]) was “Active” and the “Ratio IC50” value (MES-SA) was 0.6. For the same molecule, the IC50 [16] was 0.73 µM, the Activity [6] was “Active” and the IC50 (HCT-116) was 1.71 µM. For the same molecule, the IC50 (A549) was 2.97 µM, the Activity [9] was “inactive” and the Activity [17] was “Active”. For the same molecule, the IC50 (PC-3) was 2.66 µM, the Activity [10] was “Active” and the inhibition in vivo at 25 mg/kg (MX1 [18]) was over 99%. For the same molecule, the Activity (NCI-H460 [19]) was “Active”, the Activity (NCI-H460 [20]) was 43.52% and the IC50 [21] was 0.24 µM. For the same molecule, the Activity [22] was “Active”, the Activity (Mus musculus [23]) was “Toxic” and the Activity [24] was “Active”. The IC50 (KB) was 1.47 µM, the Activity (NCI-H460 [25]) was “Active” and the Activity (Escherichia coli) was “Active”. It also gave an IC50 (HT-29) of 6.15 µM and an IC50 (CCRF-CEM) of 0.1 µM.

Reference: ChEMBL document CHEMBL2331340, “Novel antitumor indolizino[6,7-b]indoles with multiple modes of action: DNA cross-linking and topoisomerase I and II inhibition” (J Med Chem, 2013)
